Experimental data reported in ChEMBL document CHEMBL5034051, “Proteome-wide Identification of Off-Targets of a Potent EGFRL858R/T790M Mutant Inhibitor” (ACS Med Chem Lett, 2022).
One block for each compound: values may come before it. The source made the active and inactive calls. No cut-off for these calls is given here.

Experiments:
NCI-H1975 [1] = assay: Binding affinity to MAP4 in human NCI-H1975 cells at 5 uM by pull down/LC-MS/MS analysis; assay type: cell-based
Procedure, shortened: (§1)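 Live H1975 cells were incubated for 1 h with the 5 μM alkyne probe, with or without 5× parent inhibitor as competitor. Cells were lysed and clicked by CuAAC to a biotin-TAMRA-azide tag. Proteins were enriched on streptavidin beads, checked by in-gel fluorescence, trypsin-digested and run on LC-MS/MS with label-free quantification. Hits were kept if log2 enrichment (probe/DMSO) was >3, −log10 p was >2 and probe LFQ intensity was >1 × 10^7.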

[2] = target: T1, 5'-nucleotidase domain-containing protein 1 (Homo sapiens) (UniProt Q5TFE4); assay: Binding affinity to NT5DC1 in human NCI-H1975 cells at 5 uM by pull down/LC-MS/MS analysis; assay type: cell-based; procedure, shortened: as §1
T1 sequence (whole entry): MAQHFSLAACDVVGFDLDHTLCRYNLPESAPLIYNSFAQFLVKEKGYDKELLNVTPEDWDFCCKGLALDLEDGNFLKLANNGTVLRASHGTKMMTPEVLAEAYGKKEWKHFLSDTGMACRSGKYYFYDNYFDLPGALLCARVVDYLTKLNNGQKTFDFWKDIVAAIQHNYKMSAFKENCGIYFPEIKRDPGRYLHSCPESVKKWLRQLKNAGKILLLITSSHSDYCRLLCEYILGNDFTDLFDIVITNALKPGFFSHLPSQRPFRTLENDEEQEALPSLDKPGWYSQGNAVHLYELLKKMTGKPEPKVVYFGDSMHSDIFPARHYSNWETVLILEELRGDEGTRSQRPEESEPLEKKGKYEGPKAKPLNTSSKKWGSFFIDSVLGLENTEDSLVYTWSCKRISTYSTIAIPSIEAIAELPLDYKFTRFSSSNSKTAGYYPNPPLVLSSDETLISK

[3] = target: T1, 5'-nucleotidase domain-containing protein 1 (Homo sapiens); assay: Binding affinity to NT5DC1 in human MV4-11 cells at 1 uM by Western blot analysis; assay type: cell-based
Procedure, shortened: (§2)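 Live cancer cells were labelled in situ with the 1 μM alkyne probe, clicked to TAMRA-azide and resolved by SDS-PAGE with fluorescence scanning. NT5DC1 expression in each line was measured separately by Western blot.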

[4] = target: T1, 5'-nucleotidase domain-containing protein 1 (Homo sapiens); assay: Thermal stabilization of NT5DC1 in human NCI-H1975 cells assessed as positive shift in melting temperature by CETSA; assay type: cell-based
Procedure, shortened: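 Binding was tested by cellular thermal shift assay in H1975 cells exposed to the compounds. NT5DC1 stabilization was read as a shift in melting temperature.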

[5] = target: T1, 5'-nucleotidase domain-containing protein 1 (Homo sapiens); assay: Binding affinity to NT5DC1 in human MCF7 cells at 1 uM by Western blot analysis; assay type: cell-based; procedure, shortened: as §2
NCI-H1975 [6] = assay: Antiproliferative activity against human NCI-H1975 cells harboring EGFR T790M mutant assessed as reduction in cell viability measured after 72 hrs by CCK8 assay; assay type: functional, cell-based; conditions: NCI-H1975, 72 h
Procedure, shortened: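 H1975 NSCLC cells, which carry EGFR T790M, were used in a cell-based CCK8 antiproliferation assay. IC50 values were reported.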

[7] = target: Trifunctional enzyme subunit alpha, mitochondrial (Homo sapiens) (UniProt P40939); assay: Binding affinity to HADHA in human NCI-H1975 cells at 5 uM by pull down/LC-MS/MS analysis; assay type: cell-based; procedure, shortened: as §1
Chain of Trifunctional enzyme subunit alpha, mitochondrial (Homo sapiens) (P40939 whole entry): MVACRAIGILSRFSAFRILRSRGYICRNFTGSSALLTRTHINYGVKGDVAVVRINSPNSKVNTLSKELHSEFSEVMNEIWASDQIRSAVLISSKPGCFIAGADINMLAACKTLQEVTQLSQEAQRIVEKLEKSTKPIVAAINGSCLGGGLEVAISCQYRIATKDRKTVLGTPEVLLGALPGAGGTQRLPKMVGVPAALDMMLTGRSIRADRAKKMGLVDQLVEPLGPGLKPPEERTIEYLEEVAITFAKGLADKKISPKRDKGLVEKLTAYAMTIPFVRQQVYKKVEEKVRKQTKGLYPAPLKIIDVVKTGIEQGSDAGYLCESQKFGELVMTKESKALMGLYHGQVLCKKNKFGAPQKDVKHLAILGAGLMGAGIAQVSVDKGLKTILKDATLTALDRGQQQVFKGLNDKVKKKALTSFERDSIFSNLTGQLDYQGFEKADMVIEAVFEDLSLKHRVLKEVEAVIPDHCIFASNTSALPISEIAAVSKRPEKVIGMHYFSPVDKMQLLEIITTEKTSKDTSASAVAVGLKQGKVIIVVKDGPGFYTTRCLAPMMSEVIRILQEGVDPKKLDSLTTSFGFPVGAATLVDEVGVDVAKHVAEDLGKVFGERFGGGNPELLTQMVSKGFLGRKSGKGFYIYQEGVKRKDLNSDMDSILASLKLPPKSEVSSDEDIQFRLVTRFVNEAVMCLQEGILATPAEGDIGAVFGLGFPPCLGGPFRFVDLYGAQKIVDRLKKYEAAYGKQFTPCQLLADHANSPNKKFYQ

[8] = target: Mitochondrial antiviral-signaling protein (Homo sapiens) (UniProt Q7Z434); assay: Binding affinity to MAVS in human NCI-H1975 cells at 5 uM by pull down/LC-MS/MS analysis; assay type: cell-based; procedure, shortened: as §1
Chain of Mitochondrial antiviral-signaling protein (Homo sapiens) (Q7Z434 whole entry, the tested form may be a part): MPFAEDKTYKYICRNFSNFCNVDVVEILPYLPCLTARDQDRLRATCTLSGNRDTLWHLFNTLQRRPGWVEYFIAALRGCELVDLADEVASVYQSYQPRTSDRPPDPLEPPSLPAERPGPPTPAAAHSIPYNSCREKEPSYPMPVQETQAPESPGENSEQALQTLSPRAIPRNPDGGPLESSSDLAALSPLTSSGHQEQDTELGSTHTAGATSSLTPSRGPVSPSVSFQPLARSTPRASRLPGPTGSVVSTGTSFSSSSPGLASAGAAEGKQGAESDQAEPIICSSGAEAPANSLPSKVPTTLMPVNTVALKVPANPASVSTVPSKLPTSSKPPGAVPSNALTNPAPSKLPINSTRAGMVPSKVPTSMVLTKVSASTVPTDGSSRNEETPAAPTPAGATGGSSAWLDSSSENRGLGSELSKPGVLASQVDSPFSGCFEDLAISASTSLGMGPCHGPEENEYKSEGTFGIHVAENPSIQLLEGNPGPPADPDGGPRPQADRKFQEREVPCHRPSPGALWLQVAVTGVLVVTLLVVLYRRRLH

[9] = target: T1, 5'-nucleotidase domain-containing protein 1 (Homo sapiens); assay: Binding affinity to NT5DC1 in human MDA-MB-453 cells at 1 uM by Western blot analysis
[10] = target: T1, 5'-nucleotidase domain-containing protein 1 (Homo sapiens); assay: Inhibition of NT5DC1 in human NCI-H1975 cells by pull down/Western blot analysis; assay type: cell-based
Procedure, shortened: (§3)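 H1975 cells were treated with the probe, and the lysate was clicked to a biotin tag and enriched on streptavidin beads. The pulled-down proteins were then detected by Western blot with antibodies to EGFR and NT5DC1.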

NCI-H1975 [11] = assay: Binding affinity to RPS19 in human NCI-H1975 cells at 5 uM by pull down/LC-MS/MS analysis; assay type: cell-based; procedure, shortened: as §1
NCI-H1975 [12] = assay: Antiproliferative activity against NT5DC1 knockdown human NCI-H1975 cells assessed as reduction in cell viability incubated for 48 hrs by CCK8 assay; assay type: functional, cell-based
Procedure, shortened: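 NT5DC1 was knocked down in H1975 cells with siRNA, with scrambled siRNA as the negative control. Knockdown was checked by Western blot. Cells with or without knockdown were exposed to a range of compound concentrations, and viability was read out against DMSO-treated controls.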

[13] = target: T1, 5'-nucleotidase domain-containing protein 1 (Homo sapiens); assay: Binding affinity to NT5DC1 in human NCI-H1299 cells at 1 uM by Western blot analysis; assay type: cell-based; procedure, shortened: as §2
[14] = target: T1, 5'-nucleotidase domain-containing protein 1 (Homo sapiens); assay: Binding affinity to NT5DC1 in human HeLa cells at 1 uM by Western blot analysis; assay type: cell-based; procedure, shortened: as §2
[15] = target: T1, 5'-nucleotidase domain-containing protein 1 (Homo sapiens); assay: Binding affinity to NT5DC1 in human Huh-7 cells at 1 uM by Western blot analysis; assay type: cell-based; procedure, shortened: as §2
[16] = Drug uptake in cytosol of human NCI-H1975 cells assessed as fluorescence signal at 5 uM incubated for 1 hrs by fluorescence microscopy; assay type: ADME, subcellular
Procedure, shortened: (§4)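 Live H1975 cells were incubated for 1 h with the 5 μM alkyne probe, with or without parent inhibitor, against DMSO controls. Cells were then fixed, permeabilized, clicked with TAMRA-azide and imaged by fluorescence microscopy, with excitation at 550 nm for the probe channel.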

[17] = target: Epidermal growth factor receptor (Homo sapiens) (UniProt P00533); assay: Inhibition of EGFR in human NCI-H1975 cells by pull down/Western blot analysis; assay type: cell-based; procedure, shortened: as §3
Chain of Epidermal growth factor receptor (Homo sapiens) (P00533 whole entry): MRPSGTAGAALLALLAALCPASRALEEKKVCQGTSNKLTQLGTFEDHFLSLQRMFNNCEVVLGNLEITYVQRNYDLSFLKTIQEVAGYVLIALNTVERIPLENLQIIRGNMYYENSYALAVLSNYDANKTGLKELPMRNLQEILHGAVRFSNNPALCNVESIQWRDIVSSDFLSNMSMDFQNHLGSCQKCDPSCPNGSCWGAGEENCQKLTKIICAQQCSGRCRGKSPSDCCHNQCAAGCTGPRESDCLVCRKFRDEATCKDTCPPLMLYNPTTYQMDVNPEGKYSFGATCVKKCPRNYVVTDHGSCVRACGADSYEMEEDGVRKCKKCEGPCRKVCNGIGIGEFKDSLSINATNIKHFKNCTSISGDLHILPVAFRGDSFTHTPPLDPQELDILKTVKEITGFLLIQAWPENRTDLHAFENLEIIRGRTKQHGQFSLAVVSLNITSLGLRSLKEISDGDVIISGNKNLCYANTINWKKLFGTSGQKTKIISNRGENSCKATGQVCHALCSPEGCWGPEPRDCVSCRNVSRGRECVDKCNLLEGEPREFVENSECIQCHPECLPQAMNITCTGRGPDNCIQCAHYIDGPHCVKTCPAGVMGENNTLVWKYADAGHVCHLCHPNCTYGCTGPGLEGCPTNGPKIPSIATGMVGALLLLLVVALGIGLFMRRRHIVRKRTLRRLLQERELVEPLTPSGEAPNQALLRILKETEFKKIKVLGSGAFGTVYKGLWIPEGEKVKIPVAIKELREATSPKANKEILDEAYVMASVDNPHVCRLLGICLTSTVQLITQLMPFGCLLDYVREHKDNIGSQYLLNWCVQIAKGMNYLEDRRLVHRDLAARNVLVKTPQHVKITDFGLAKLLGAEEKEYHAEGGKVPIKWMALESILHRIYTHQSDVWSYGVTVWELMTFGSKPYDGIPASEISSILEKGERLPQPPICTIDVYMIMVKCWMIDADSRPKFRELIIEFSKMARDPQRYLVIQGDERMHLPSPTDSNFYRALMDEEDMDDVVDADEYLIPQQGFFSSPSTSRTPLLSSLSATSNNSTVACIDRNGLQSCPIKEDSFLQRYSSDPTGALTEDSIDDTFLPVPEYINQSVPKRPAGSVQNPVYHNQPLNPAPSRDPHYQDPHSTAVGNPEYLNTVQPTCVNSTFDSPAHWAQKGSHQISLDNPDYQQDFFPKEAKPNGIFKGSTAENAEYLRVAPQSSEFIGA

[18] = target: DNA replication licensing factor MCM2 (Homo sapiens) (UniProt P49736); assay: Binding affinity to MCM2 in human NCI-H1975 cells at 5 uM by pull down/LC-MS/MS analysis; assay type: cell-based; procedure, shortened: as §1
Chain of DNA replication licensing factor MCM2 (Homo sapiens) (P49736 whole entry): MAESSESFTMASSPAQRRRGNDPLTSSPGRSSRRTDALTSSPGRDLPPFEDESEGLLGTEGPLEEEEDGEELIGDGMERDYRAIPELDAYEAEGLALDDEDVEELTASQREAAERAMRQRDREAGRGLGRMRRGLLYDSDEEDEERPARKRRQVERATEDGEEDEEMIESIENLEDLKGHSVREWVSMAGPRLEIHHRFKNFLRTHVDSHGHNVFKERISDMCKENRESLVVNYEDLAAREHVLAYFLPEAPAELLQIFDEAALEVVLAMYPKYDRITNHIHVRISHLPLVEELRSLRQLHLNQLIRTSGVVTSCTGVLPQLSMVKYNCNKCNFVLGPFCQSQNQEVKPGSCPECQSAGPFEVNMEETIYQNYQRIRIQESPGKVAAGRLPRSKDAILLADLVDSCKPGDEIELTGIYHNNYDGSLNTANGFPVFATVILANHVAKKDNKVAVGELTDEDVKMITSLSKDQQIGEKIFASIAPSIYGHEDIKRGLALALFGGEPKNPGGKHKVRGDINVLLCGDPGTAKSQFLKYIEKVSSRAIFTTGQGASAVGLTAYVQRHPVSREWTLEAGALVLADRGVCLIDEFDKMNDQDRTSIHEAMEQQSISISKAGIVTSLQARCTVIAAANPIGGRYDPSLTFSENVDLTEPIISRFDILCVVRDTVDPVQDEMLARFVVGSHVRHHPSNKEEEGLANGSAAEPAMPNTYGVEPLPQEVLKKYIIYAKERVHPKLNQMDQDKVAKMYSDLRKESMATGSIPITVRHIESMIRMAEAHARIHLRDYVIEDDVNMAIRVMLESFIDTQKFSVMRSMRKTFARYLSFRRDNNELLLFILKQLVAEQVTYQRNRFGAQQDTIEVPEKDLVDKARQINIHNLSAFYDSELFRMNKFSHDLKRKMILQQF

[19] = target: Epidermal growth factor receptor (Homo sapiens) (UniProt P00533); assay: Binding affinity to EGFR in human NCI-H1975 cells at 5 uM by pull down/LC-MS/MS analysis; assay type: cell-based; procedure, shortened: as §1
[20] = Drug uptake in nucleus of human NCI-H1975 cells assessed as fluorescence signal at 5 uM incubated for 1 hrs by fluorescence microscopy; assay type: ADME, cell-based; conditions: nci-h1975, 1 h; procedure, shortened: as §4
[21] = target: Epidermal growth factor receptor (Homo sapiens, UniProt P00533, T790M); assay: Inhibition of EGFR T790M mutant (unknown origin) using Poly (Glu, Tyr)4:1 as substrate by spectrophotometry
Chain of Epidermal growth factor receptor (P00533 25-1210 T790M limits assumed): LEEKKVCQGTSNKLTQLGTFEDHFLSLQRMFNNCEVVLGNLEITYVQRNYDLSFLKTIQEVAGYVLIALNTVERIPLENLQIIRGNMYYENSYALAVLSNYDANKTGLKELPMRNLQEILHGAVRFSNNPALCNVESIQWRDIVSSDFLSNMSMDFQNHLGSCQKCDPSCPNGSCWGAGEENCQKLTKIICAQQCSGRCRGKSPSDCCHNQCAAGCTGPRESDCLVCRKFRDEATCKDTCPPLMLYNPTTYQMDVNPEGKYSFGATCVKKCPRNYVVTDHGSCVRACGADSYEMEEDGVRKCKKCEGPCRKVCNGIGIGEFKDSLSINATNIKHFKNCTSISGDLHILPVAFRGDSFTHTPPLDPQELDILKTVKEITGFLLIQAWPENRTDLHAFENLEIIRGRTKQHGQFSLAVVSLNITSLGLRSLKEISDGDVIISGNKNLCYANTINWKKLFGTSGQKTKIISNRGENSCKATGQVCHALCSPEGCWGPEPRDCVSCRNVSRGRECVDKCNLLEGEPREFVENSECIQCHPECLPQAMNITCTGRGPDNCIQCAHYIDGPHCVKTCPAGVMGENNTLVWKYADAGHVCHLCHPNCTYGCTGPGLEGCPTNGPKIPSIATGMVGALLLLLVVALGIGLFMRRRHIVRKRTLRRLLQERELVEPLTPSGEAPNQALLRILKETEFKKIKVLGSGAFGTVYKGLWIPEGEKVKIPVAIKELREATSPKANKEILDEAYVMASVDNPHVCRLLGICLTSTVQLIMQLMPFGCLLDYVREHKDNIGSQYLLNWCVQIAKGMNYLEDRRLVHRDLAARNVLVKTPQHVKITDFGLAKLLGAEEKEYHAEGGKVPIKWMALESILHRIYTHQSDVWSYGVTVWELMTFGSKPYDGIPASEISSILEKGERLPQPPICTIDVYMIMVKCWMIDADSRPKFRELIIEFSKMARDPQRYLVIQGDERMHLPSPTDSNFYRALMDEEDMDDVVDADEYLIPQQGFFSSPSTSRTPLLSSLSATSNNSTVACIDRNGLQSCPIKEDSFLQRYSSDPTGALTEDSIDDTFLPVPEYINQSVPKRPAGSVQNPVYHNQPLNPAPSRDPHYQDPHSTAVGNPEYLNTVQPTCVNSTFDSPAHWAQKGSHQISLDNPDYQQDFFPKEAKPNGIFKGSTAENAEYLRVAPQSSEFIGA

- Activity [2]: Active
- Activity [3]: Active
- Activity [4]: Active
- Activity [5]: Active
- IC50 (NCI-H1975 [6]): 0.82 µM
- Activity [7]: Active
- Activity [8]: Active
- Activity [9]: Active
- inhibition [10]: Active
- Activity [13]: Active
- Activity [14]: Active
- Activity [15]: Active
- Drug uptake [16]: Active
- inhibition [17]: Active
- Activity [18]: Active
- Activity [19]: Active
- Drug uptake [20]: Not Active
- IC50 [21]: 0.00804 µM
Compound: C#CCN1CCN(c2ccc(Nc3ncc4c(C)cc(=O)n(-c5cccc(NC(=O)C=C)c5)c4n3)c(OC)c2)CC1
- Activity (NCI-H1975 [1]): Active
- Activity (NCI-H1975 [11]): Active
- Activity (NCI-H1975 [12]): Active

- Activity [4]: Active
- IC50 (NCI-H1975 [6]): 0.13 µM
- IC50 [21]: 0.00527 µM
Compound: C=CC(=O)Nc1cccc(-n2c(=O)cc(C)c3cnc(Nc4ccc(N5CCN(C)CC5)cc4OC)nc32)c1
- Activity (NCI-H1975 [12]): Active

- IC50 (NCI-H1975 [6]): 0.37 µM
Compound: CN(C)C/C=C/C(=O)Nc1cc2c(Nc3ccc(F)c(Cl)c3)ncnc2cc1O[C@H]1CCOC1 [AFATINIB]
